Assay results from ChEMBL document CHEMBL4765445, “Structure-activity relationship study of novel quinazoline-based 1,6-naphthyridinones as MET inhibitors with potent antitumor efficacy” (Eur J Med Chem, 2020).

What was measured:
[1] = molecular target: T1, Hepatocyte growth factor receptor (Homo sapiens, UniProt P08581); experiment: Inhibition of recombinant MET kinase domain (unknown origin)
[2] = Cmax in nude mouse xenografted with human U-87 MG cells at 25 mg/kg, po administered once daily for 3 weeks; format: ADME, organism-based; set-up: route oral, dose 25 mg/kg, time 3 weeks; conditions: in vivo
In short: (§1)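 PK/PD sampling was done within the U-87 MG nude-mouse xenograft study. Compound was given p.o. once daily for 21 days in 70% PEG-400/H₂O. Cmax and AUC0-t were measured in plasma.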

U-87 MG [3] = experiment: Antitumor activity against human U-87 MG cells xenografted in nude mouse assessed as tumor growth inhibition at 75 mg/kg, po administered once daily for 3 weeks relative to control; format: functional, U-87MG ATCC; conditions: 504 h, read-out: TGI
[4] = Half life in human liver microsomes; format: ADME, Microsome
[5] = AUC (0 to t) in nude mouse xenografted with human U-87 MG cells at 75 mg/kg, po administered once daily for 3 weeks; format: ADME, organism-based; set-up: time 3 weeks, dose 75 mg/kg; conditions: in vivo
[6] = molecular target: Vascular endothelial growth factor receptor 2 (Homo sapiens, UniProt P35968); experiment: Inhibition of recombinant VEGFR2 kinase domain (unknown origin)
In short: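 In vitro kinase assay using purified recombinant VEGFR-2 kinase domain; IC50 determined.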

[7] = Apparent volume of distribution in rat at 10 mg/kg, po; format: ADME, organism-based; conditions: in vivo
In short: (§2)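 Rat pharmacokinetics used 10 mg/kg p.o. and 5 mg/kg i.v. with vehicle 70% PEG400-30% water. Plasma concentration–time curves gave Cmax, Tmax, T1/2, AUC0-∞, CL, Vz and oral bioavailability F. Values are the average of three animals.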

[8] = Cmax in nude mouse xenografted with human U-87 MG cells at 75 mg/kg, po administered once daily for 3 weeks; format: ADME, organism-based; set-up: route oral, time 3 weeks, dose 75 mg/kg; conditions: in vivo; in short: as §1
[9] = Cmax in rat at 10 mg/kg, po; format: ADME, organism-based; set-up: route oral, dose 10 mg/kg; conditions: in vivo; in short: as §2
[10] = Half life in rat at 5 mg/kg, iv; format: ADME, organism-based; conditions: in vivo; in short: as §2
[11] = molecular target: Mast/stem cell growth factor receptor Kit (Homo sapiens, UniProt P10721); experiment: Inhibition of c-KIT (unknown origin)
[12] = AUC (0 to infinity) in rat at 5 mg/kg, iv; format: ADME, organism-based; set-up: time infinity, route intravenous, dose 5 mg/kg; conditions: in vivo
[13] = molecular target: T2, Receptor-type tyrosine-protein kinase FLT3 (Homo sapiens, UniProt P36888); experiment: Inhibition of FLT3 (unknown origin)
T2 sequence (P36888 whole entry): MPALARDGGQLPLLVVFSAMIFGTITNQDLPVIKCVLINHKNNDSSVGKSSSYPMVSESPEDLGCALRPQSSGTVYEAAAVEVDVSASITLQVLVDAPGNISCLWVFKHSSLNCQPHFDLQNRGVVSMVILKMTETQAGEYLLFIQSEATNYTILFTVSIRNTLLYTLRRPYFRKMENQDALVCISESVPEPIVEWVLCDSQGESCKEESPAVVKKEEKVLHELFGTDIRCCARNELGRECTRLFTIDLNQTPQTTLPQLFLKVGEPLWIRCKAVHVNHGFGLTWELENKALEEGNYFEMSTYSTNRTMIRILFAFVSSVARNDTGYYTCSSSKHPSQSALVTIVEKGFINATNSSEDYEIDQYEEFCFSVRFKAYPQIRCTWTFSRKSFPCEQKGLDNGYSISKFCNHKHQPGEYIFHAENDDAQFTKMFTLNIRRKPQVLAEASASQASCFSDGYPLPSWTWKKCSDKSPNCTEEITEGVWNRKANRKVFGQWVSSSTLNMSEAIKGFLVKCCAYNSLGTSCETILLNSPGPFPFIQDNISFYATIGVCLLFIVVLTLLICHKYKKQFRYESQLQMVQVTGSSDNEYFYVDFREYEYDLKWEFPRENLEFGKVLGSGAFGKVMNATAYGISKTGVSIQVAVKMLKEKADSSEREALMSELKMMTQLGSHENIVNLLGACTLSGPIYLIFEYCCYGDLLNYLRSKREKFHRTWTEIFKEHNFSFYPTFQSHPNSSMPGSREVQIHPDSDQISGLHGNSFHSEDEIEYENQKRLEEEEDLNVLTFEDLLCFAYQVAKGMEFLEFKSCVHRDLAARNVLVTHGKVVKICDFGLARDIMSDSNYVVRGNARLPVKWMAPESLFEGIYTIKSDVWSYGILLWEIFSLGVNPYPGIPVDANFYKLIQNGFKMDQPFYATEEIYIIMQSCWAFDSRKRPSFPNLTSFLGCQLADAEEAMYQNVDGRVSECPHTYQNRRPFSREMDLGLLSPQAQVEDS

[14] = molecular target: T1, Hepatocyte growth factor receptor; experiment: Inhibition of MET in human MKN-45 cells assessed as reduction in HGF-mediated autophosphorylation; format: cell-based
[15] = Tmax in rat at 5 mg/kg, iv; format: ADME, organism-based; conditions: in vivo; in short: as §2
[16] = Tmax in rat at 10 mg/kg, po; format: ADME, organism-based; conditions: in vivo; in short: as §2
[17] = Apparent volume of distribution in rat at 5 mg/kg, iv; format: ADME, organism-based; conditions: in vivo, read-out: Vz; in short: as §2
[18] = Oral bioavailability in rat at 10 mg/kg; format: ADME, organism-based; conditions: in vivo; in short: as §2
[19] = Cmax in rat at 5 mg/kg, iv; format: ADME, organism-based; set-up: route intravenous, dose 5 mg/kg; conditions: in vivo; in short: as §2
[20] = Clearance in rat at 5 mg/kg, iv; format: ADME, organism-based; conditions: in vivo; in short: as §2
[21] = AUC (0 to t) in nude mouse xenografted with human U-87 MG cells at 25 mg/kg, po administered once daily for 3 weeks; format: ADME, organism-based; set-up: time 3 weeks, dose 25 mg/kg; conditions: in vivo
[22] = Clearance in rat at 10 mg/kg, po; format: ADME, organism-based; conditions: in vivo; in short: as §2
U-87 MG [23] = experiment: Antitumor activity against human U-87 MG cells xenografted in nude mouse assessed as tumor growth inhibition at 25 mg/kg, po administered once daily for 3 weeks; format: functional, U-87MG ATCC; conditions: 504 h, read-out: TGI
[24] = AUC (0 to infinity) in rat at 10 mg/kg, po; format: ADME, organism-based; set-up: time infinity, route oral, dose 10 mg/kg; conditions: in vivo
[25] = Half life in rat at 10 mg/kg, po; format: ADME, organism-based; conditions: in vivo; in short: as §2
U-87 MG [26] = experiment: Antitumor activity against human U-87 MG cells xenografted in po dosed nude mouse assessed as tumor growth inhibition administered once daily for 3 weeks; format: functional, U-87MG ATCC
[27] = molecular target: Platelet-derived growth factor receptor beta (Homo sapiens, UniProt P09619); experiment: Inhibition of PDGFRbeta (unknown origin)
Homo sapiens = species: Homo sapiens; experiment: Selectivity ratio of IC50 for recombinant VEGFR2 (unknown origin) to IC50 for recombinant MET (unknown origin)
In short: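 In vitro enzyme assays used purified recombinant MET and VEGFR-2 kinase domains, each tested separately. IC50 values are in nM. The ratio divides the VEGFR-2 enzyme IC50 by the MET enzyme IC50.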

Chain of Vascular endothelial growth factor receptor 2 (P35968 whole entry, the tested form may be a part): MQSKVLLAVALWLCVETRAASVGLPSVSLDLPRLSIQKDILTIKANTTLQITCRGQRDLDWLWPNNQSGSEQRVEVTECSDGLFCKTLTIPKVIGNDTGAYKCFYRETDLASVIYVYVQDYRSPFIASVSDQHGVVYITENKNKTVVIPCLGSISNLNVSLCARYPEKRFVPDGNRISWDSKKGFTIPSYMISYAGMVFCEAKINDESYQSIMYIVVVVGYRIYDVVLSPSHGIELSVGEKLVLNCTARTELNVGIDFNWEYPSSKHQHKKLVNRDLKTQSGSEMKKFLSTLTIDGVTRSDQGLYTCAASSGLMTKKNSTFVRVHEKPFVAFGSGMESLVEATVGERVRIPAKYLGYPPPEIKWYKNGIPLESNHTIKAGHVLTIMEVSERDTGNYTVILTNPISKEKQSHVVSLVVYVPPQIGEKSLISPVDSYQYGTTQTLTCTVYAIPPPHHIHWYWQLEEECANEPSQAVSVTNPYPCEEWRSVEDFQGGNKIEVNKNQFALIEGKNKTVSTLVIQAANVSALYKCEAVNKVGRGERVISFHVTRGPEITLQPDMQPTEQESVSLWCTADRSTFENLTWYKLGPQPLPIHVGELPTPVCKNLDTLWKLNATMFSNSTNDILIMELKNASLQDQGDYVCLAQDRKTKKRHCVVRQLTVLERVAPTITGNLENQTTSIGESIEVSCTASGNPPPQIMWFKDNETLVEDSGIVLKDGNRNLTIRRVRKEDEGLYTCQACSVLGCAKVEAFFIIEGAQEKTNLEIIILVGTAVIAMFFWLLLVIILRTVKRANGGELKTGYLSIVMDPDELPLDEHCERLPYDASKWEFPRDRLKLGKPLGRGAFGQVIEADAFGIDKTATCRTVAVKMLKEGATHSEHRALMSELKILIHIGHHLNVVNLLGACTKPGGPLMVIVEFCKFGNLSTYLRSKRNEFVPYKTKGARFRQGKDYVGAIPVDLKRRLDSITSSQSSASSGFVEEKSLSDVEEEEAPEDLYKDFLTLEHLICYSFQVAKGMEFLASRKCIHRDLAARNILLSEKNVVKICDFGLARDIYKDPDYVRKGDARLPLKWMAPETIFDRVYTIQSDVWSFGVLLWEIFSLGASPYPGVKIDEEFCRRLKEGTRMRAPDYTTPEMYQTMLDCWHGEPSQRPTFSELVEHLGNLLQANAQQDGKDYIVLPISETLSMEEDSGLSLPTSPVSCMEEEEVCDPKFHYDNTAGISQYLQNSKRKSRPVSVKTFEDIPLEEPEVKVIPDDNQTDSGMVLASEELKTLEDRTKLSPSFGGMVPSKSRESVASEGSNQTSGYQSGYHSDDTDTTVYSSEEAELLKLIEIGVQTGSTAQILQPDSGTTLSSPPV
T1 sequence (P08581 whole entry, the tested form may be a part): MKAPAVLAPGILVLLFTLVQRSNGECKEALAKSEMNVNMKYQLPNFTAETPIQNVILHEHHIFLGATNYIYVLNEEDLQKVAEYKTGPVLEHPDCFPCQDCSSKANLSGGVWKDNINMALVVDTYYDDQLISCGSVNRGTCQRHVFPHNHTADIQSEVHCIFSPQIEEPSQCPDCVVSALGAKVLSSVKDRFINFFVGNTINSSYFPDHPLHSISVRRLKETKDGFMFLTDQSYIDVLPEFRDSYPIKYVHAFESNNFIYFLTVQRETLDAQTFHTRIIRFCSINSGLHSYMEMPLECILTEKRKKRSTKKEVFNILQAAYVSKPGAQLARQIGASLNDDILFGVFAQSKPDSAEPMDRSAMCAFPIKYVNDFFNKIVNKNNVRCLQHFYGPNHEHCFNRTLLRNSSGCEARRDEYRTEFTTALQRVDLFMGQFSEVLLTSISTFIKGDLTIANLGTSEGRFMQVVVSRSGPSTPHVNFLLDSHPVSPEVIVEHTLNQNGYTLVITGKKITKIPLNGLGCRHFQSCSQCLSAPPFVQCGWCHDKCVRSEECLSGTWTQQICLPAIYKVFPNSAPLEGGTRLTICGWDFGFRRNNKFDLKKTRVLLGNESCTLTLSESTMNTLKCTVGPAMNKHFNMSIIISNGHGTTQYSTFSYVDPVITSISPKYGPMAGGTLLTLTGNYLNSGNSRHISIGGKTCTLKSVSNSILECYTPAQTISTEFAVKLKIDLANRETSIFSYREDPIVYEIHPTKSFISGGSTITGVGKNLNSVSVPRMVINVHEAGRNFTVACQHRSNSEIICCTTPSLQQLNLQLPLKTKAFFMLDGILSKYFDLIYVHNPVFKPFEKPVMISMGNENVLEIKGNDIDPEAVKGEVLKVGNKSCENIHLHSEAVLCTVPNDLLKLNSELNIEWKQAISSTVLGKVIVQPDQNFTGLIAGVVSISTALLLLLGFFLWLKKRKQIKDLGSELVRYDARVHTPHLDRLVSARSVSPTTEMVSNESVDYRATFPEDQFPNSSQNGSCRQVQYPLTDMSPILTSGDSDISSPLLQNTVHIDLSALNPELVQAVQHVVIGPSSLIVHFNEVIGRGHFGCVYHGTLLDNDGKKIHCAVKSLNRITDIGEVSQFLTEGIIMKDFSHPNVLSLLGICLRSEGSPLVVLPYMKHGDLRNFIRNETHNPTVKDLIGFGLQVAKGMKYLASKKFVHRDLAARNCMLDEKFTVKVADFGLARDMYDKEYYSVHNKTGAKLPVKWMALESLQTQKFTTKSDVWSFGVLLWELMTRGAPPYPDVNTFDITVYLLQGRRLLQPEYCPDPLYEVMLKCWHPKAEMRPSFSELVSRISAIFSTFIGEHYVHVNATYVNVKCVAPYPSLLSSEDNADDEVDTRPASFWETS
Chain of Mast/stem cell growth factor receptor Kit (P10721 whole entry): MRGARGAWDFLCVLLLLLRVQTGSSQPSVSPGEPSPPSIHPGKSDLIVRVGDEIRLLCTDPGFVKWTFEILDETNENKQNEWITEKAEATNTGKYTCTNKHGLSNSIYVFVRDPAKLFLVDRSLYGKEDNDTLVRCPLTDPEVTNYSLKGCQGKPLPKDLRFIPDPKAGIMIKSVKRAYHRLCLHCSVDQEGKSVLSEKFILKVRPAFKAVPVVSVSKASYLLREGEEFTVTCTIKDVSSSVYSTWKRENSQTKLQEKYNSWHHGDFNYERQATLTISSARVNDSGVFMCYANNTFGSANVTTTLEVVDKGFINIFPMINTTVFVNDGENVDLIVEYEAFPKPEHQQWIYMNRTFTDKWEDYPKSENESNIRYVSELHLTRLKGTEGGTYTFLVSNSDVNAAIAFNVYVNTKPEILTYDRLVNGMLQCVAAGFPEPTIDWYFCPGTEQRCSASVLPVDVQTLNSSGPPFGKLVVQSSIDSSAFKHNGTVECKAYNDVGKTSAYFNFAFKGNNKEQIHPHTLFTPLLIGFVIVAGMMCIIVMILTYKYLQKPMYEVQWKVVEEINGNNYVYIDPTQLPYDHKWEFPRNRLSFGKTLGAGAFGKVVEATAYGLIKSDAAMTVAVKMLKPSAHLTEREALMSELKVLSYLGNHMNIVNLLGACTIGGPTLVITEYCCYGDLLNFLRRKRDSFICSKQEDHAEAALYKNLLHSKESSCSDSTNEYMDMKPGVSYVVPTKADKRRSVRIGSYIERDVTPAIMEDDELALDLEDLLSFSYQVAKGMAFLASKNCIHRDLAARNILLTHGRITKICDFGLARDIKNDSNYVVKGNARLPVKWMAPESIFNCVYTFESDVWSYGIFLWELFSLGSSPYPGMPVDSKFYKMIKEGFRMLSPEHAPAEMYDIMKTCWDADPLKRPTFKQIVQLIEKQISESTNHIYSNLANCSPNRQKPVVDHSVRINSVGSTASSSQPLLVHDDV
Chain of Platelet-derived growth factor receptor beta (P09619 whole entry): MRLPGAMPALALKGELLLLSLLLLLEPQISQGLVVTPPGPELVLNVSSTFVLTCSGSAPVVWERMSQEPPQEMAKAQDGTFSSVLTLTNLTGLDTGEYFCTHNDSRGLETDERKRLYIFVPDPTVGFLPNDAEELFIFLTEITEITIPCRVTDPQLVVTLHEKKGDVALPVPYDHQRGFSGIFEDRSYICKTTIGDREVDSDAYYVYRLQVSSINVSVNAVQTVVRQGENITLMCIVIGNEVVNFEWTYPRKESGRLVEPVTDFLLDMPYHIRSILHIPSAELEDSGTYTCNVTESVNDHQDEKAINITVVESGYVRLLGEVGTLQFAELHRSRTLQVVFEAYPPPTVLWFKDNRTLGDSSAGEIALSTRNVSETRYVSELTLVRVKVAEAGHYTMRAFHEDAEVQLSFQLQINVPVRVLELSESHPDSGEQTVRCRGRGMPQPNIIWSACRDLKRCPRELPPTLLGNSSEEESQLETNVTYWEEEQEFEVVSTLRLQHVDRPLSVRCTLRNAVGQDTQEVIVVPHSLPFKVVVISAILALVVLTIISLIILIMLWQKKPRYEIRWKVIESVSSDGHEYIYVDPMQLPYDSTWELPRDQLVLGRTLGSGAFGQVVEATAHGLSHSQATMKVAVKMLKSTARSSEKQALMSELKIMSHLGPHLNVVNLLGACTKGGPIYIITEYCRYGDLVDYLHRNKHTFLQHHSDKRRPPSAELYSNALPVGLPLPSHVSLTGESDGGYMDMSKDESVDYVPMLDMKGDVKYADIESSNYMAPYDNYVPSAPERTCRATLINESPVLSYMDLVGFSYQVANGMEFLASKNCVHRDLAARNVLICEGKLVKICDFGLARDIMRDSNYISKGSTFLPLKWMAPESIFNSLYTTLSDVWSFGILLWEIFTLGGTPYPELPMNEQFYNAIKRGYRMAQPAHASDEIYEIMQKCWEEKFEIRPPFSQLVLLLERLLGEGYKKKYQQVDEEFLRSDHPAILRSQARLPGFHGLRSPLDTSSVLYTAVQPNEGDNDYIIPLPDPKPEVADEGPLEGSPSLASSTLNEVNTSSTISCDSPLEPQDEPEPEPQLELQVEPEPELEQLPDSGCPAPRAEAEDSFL

COc1cc2c(Oc3ccc(Nc4nccc5[nH]cc(-c6ccc(F)cc6)c(=O)c45)cc3F)ncnc2cc1OCCN1CCOCC1
IC50 [1]: 24.5 nM

COc1cc2ncnc(Oc3ccc(Nc4nccc5[nH]cc(-c6ccc(F)cc6)c(=O)c45)cc3)c2cc1OC
Cmax [2]: 12100 ng/mL | inhibition in vivo at 75 mg/kg (U-87 MG [3]): 81% | half-life [4]: 10.4 h | AUC(0-t) at 504 h [5]: 279 µg·h/mL | IC50 [6]: 111 nM | Vz [7]: 0.4 L/kg | Cmax [8]: 16000 ng/mL | Cmax [9]: 25100 ng/mL | half-life [10]: 14 h | IC50 [11]: 28.3 nM | AUC(0-inf) [12]: 510 µg·h/mL | IC50 [13]: 16.9 nM | IC50 [1]: 9 nM | IC50 [14]: 86.5 nM | Tmax [15]: 1.8 min | Tmax [16]: 3.5 h | Vd [17]: 0.2 L/kg | bioavailability [18]: 42% | Cmax [19]: 44000 ng/mL | clearance [20]: 0.167 mL/min/kg | AUC(0-t) at 504 h [21]: 156 µg·h/mL | CL/F [22]: 0.333 mL/min/kg | inhibition in vivo at 25 mg/kg (U-87 MG [23]): 51% | AUC(0-inf) [24]: 427 µg·h/mL | half-life [25]: 12.5 h | ED50 (U-87 MG [26]; 504 h): 25 mg/kg | TGI (U-87 MG [26]; U-87MG ATCC): Dose-dependent effect | IC50 [27]: > 2000 nM

CCn1cc(-c2ccc(F)cc2)c(=O)c2c(Nc3ccc(Oc4ncnc5cc(OC)c(OC)cc45)c(F)c3)nccc21
IC50 [6]: > 3000 nM | Ratio IC50 (Homo sapiens): > 275 | IC50 [1]: 28.8 nM

COCCOc1cc2ncnc(Oc3ccc(Nc4nccc5[nH]cc(-c6ccc(F)cc6)c(=O)c45)cc3F)c2cc1OC
IC50 [6]: 140 nM | IC50 [1]: 42 nM

COCCOc1cc2c(Oc3ccc(Nc4nccc5[nH]cc(-c6ccc(F)cc6)c(=O)c45)cc3F)ncnc2cc1OC
IC50 [6]: 97.3 nM | IC50 [1]: 36 nM

COCCOc1cc2ncnc(Oc3ccc(Nc4nccc5[nH]cc(-c6ccc(F)cc6)c(=O)c45)cc3F)c2cc1OCCOC
IC50 [6]: 79.2 nM | IC50 [1]: 19.5 nM

COc1cc2ncnc(Oc3ccc(Nc4nccc5[nH]cc(-c6ccc(F)cc6)c(=O)c45)cc3F)c2cc1OCCCN1CCOCC1
IC50 [6]: 121 nM | IC50 [1]: 23.2 nM

COc1cc2c(Oc3ccc(Nc4nccc5[nH]cc(-c6ccc(F)cc6)c(=O)c45)cc3F)ncnc2cc1OCCCN1CCOCC1
IC50 [6]: 227 nM | IC50 [1]: 21.7 nM

COc1cc2c(Oc3ccc(Nc4nccc5[nH]cc(-c6ccc(F)cc6)c(=O)c45)cc3F)ncnc2cc1OCCO.Cc1ccc(S(=O)(=O)O)cc1
half-life [4]: 3.85 h | IC50 [6]: 21.7 nM | IC50 [1]: 13.9 nM

CCN(CC)CCCOc1cc2c(Oc3ccc(Nc4nccc5[nH]cc(-c6ccc(F)cc6)c(=O)c45)cc3F)ncnc2cc1OC
IC50 [6]: 163 nM | IC50 [1]: 9.4 nM | IC50 [14]: 397 nM

COc1cc2ncnc(Oc3ccc(Nc4nccc5[nH]cc(-c6ccc(F)cc6)c(=O)c45)cc3F)c2cc1OCCCN1CCCC1
IC50 [6]: 145 nM | IC50 [1]: 8.1 nM

COc1cc2ncnc(Oc3ccc(Nc4nccc5[nH]cc(-c6ccc(F)cc6)c(=O)c45)cc3F)c2cc1OCCCN1CCCCC1
IC50 [6]: 208 nM | IC50 [1]: 15.5 nM
